The text below walks through data of ChEMBL document CHEMBL3580660, “Synthesis and Biological Evaluation of Novel Olean-28,13β-lactams as Potential Antiprostate Cancer Agents” (J Med Chem, 2015).

SMILES strings stand for the structures. pIC50: −log10 of the molar value. The source made the active and inactive calls. The rule behind the calls is not given here.

The nature of assay [1]: Antiproliferative activity against human Bel7404 cells after 72 hrs by CCK8 assay. The assay is classed as functional, cell-based. The settings on record: BEL-7404, 72 h. In short, it runs like this: (§1)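 CCK-8 assay: DU-145, H460, Bxpc-3, BEL-7404 and nontumor WPMY-1 cells seeded at 5 × 10^3 cells/well in 10% FCS DMEM overnight, then exposed in triplicate to 0.041−10 μM for 72 h. CCK-8 added for final 30 min, absorbance 450 nm; inhibition relative to medium-only controls after background subtraction; IC50 as concentration giving 50% inhibition.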
Background: Formazan colour is commonly taken as a measure of viable cells.

Assay [2] relates to DU-145. Nature of the assay: Antiproliferative activity against human DU145 cells after 72 hrs by CCK8 assay. The format is functional, cell-based. The settings on record: DU-145, 72 h. In short, it runs like this: as §1
Assay [3] can be described thus: Antiproliferative activity against human H460 cells after 72 hrs by CCK8 assay. The format is functional, cell-based. The settings on record: NCI-H460, 72 h. In outline:
as §1

In assay [4] the test system is DU-145. Nature of the assay: Antiproliferative activity against human DU145 cells at 2 uM after 72 hrs by CCK8 assay. The assay is classed as functional. In outline: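 DU-145 screening at single concentration 2 μM for 72 h, proliferation by CCK-8 (cells 5 × 10^3/well in 10% FCS DMEM). Percent inhibition vs untreated, background-corrected; mean ± SD from three independent experiments.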

A short description of assay [5]: Antiproliferative activity against human BxPC3 cells after 72 hrs by CCK8 assay. The settings on record: BXPC-3, 72 h. The assay is classed as functional, cell-based. In outline: as §1
A short description of assay [6]: Antiproliferative activity against human WPMY-1 cells after 72 hrs by CCK8 assay. The settings on record: WPMY-1, 72 h. The format is functional, cell-based. In short, it runs like this:
as §1

`CC1(C)CC[C@]23CC[C@@]4(C)[C@]5(C)CC[C@H]6C(C)(C)C(=O)C(C#N)=C[C@]6(C)C5=CC(=O)[C@@]4([C@@H]2C1)N(C(C)(C)C)C3=O`: the pIC50 (in general, the IC50 on a negative log10 scale, so that one unit is a factor of ten) was 5.94 in assay [1]; 6.02 in the assay with DU-145 [2]; 6.37 in assay [3]; 6.18 in assay [5]; 5.02 in assay [6]. Also, the inhibition (usually the percentage by which the read-out fell short of the control) in the assay with DU-145 [4] is “Active”.

Consider `CCCCCCN1C(=O)[C@]23CCC(C)(C)C[C@H]2[C@]12C(=O)C=C1[C@@]4(C)C=C(C#N)C(=O)C(C)(C)[C@@H]4CC[C@@]1(C)[C@]2(C)CC3`, for which the inhibition result with DU-145 [4] was “Active”.

For `CC1(C)CC[C@]2(C(=O)NC3CCCCC3)CC[C@]3(C)[C@H](C(=O)C=C4[C@@]5(C)C=C(C#N)C(=O)C(C)(C)[C@@H]5CC[C@]43C)[C@@H]2C1`, the inhibition at 2 µM in the assay on DU-145 [4] (DU-145, 72 h) worked out at 53%.

Turning to `CC1(C)CC[C@]23CC[C@@]4(C)[C@]5(C)CC[C@H]6C(C)(C)C(=O)C(C#N)=C[C@]6(C)C5=CC(=O)[C@@]4([C@@H]2C1)N(CCc1ccccc1)C3=O`, the inhibition result in the assay on DU-145 [4] is “Active”.

As for `CC1(C)CC[C@]23CC[C@@]4(C)[C@]5(C)CC[C@H]6C(C)(C)C(=O)C(C#N)=C[C@]6(C)C5=CC(=O)[C@@]4([C@@H]2C1)N(CCO)C3=O`, the inhibition entry with DU-145 [4] was “Active”.

For the molecule `CCCCN1C(=O)[C@]23CCC(C)(C)C[C@H]2[C@]12C(=O)C=C1[C@@]4(C)C=C(C#N)C(=O)C(C)(C)[C@@H]4CC[C@@]1(C)[C@]2(C)CC3`, the inhibition result in the assay with DU-145 [4] is “Active”.

As for `CCCN1C(=O)[C@]23CCC(C)(C)C[C@H]2[C@]12C(=O)C=C1[C@@]4(C)C=C(C#N)C(=O)C(C)(C)[C@@H]4CC[C@@]1(C)[C@]2(C)CC3`, the inhibition entry in the assay with DU-145 [4] was “Active”.

On to `CCN1C(=O)[C@]23CCC(C)(C)C[C@H]2[C@]12C(=O)C=C1[C@@]4(C)C=C(C#N)C(=O)C(C)(C)[C@@H]4CC[C@@]1(C)[C@]2(C)CC3`, for which, in the assay with DU-145 [4], the inhibition result is “Active”.

As to `CN1C(=O)[C@]23CCC(C)(C)C[C@H]2[C@]12C(=O)C=C1[C@@]4(C)C=C(C#N)C(=O)C(C)(C)[C@@H]4CC[C@@]1(C)[C@]2(C)CC3`, in the assay with DU-145 [4], the inhibition entry is “Active”.

In the case of `CC1(C)CC[C@]2(C(=O)n3ccnc3)CC[C@]3(C)[C@H](C(=O)C=C4[C@@]5(C)C=C(C#N)C(=O)C(C)(C)[C@@H]5CC[C@]43C)[C@@H]2C1`, the pIC50 is 6.00 in assay [1]; 6.16 in the assay on DU-145 [2]; 6.38 in assay [3]; 5.82 in assay [5]; 5.68 in assay [6].
